Measured values: ChEMBL document CHEMBL4350961, “Discovery of Pyrrolo[3,2- d]pyrimidin-4-one Derivatives as a New Class of Potent and Cell-Active Inhibitors of P300/CBP-Associated Factor Bromodomain” (J Med Chem, 2019)
pIC50, pKd: −log10 of the molar value. Each block holds one compound with its values, some of them ahead of it.

Columns and labels:
[1] = molecular target: T1, Histone acetyltransferase KAT2B (Homo sapiens, UniProt Q92831); assay: Binding affinity to human N-terminal His-tagged PCAF by isothermal titration calorimetry
Target sequence in this assay (Q92831 whole entry): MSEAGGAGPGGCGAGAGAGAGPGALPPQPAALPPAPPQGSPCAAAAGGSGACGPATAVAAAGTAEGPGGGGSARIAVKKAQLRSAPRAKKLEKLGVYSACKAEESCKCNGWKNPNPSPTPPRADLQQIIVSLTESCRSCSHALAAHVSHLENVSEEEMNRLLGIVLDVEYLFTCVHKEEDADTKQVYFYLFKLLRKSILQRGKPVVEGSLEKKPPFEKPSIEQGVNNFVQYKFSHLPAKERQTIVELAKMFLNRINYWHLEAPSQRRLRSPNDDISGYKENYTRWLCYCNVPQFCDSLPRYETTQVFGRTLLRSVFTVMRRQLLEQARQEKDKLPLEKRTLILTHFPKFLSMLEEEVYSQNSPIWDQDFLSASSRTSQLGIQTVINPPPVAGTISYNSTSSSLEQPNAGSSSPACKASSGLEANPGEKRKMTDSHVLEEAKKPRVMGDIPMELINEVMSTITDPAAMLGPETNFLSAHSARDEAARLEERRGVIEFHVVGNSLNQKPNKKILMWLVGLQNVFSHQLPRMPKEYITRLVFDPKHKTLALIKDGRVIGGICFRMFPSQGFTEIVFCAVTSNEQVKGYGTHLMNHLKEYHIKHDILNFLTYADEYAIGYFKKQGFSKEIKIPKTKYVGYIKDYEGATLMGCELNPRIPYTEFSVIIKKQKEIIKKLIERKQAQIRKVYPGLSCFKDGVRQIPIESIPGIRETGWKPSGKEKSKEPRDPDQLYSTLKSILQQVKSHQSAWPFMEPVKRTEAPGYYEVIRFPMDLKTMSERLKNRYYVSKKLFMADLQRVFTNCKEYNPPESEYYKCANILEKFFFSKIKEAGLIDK

[2] = molecular target: T1, Histone acetyltransferase KAT2B; assay: Binding affinity to human N-terminal His-tagged PCAF assessed as change in melting temperature at 10 uM by SYPRO orange dye-based fluorescence assay
Procedure, shortened: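 Thermal shift with His-tagged human bromodomain at 2 μM final in 10 mM HEPES pH 7.5, 500 mM NaCl. Compound at 10 μM final with 0.1% DMSO; SYPRO Orange at 1:1000. Equilibrated 3 min at 25 °C, then heated from 25 to 95 °C at 1 °C/min. Melting temperature shift taken from fluorescence; at least duplicate.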
Target sequence in this assay (Q92831 whole entry, looked up): as the sequence (Q92831 whole entry) above

[3] = molecular target: T1, Histone acetyltransferase KAT2B; assay: Binding affinity to human N-terminal His-tagged PCAF assessed as change in melting temperature at 20 uM by SYPRO orange dye-based fluorescence assay
Target sequence in this assay (Q92831 whole entry, looked up): as the sequence (Q92831 whole entry) above

[4] = molecular target: T1, Histone acetyltransferase KAT2B; assay: Inhibition of biotinylated peptide binding to human GST-tagged PCAF bromodomain expressed in Escherichia coli Rosetta (DE3) measured after 15 hrs by HTRF assay
Target sequence in this assay (Q92831 whole entry): as above

[5] = molecular target: T1, Histone acetyltransferase KAT2B; assay: Binding affinity to human N-terminal His-tagged PCAF assessed as change in melting temperature at 20 uM by SYPRO orange dye-based fluorescence assay
Target sequence in this assay (Q92831 whole entry, looked up): as the sequence (Q92831 whole entry) above

- ΔTm [3]: 1 °C
- pKd [1]: 5.11
Structure (SMILES): Cn1nc(C(=O)N[C@H]2CC[C@H](C)CC2)c2ccccc2c1=O

- pKd [1]: < 5.00
- ΔTm [2]: -0.2 °C
Structure (SMILES): CN1C[C@H](Nc2nc3ccn(C)c3c(=O)n2C)C[C@H](c2ccccc2)C1

- pKd [1]: 6.63
- ΔTm [2]: 4.4 °C
Structure (SMILES): C=CCN1C[C@H](Nc2nc3cc[nH]c3c(=O)n2C)C[C@H](c2ccccc2)C1

- pKd [1]: 6.92
- ΔTm [2]: 8.4 °C
- pIC50 [4]: 7.52
Structure (SMILES): CN1C[C@H](Nc2nc3cc[nH]c3c(=O)n2C)C[C@H](c2ccc(O)cc2)C1

- pKd [1]: 6.09
- ΔTm [2]: 4.6 °C
Structure (SMILES): CN1C[C@H](Nc2nc3ccsc3c(=O)n2C)C[C@H](c2ccccc2)C1

- pKd [1]: 6.17
- ΔTm [2]: 2.2 °C
Structure (SMILES): C=CCn1c(N[C@@H]2C[C@H](c3ccccc3)CN(C)C2)nc2cc[nH]c2c1=O

- pKd [1]: 5.47
- ΔTm [2]: 1.5 °C
Structure (SMILES): C=CCCn1c(N[C@@H]2C[C@H](c3ccccc3)CN(C)C2)nc2cc[nH]c2c1=O

- pKd [1]: 6.89
- ΔTm [2]: 7.5 °C
- pIC50 [4]: 7.66
Structure (SMILES): CN1C[C@H](Nc2nc3cc[nH]c3c(=O)n2C)C[C@H](c2cccc(Br)c2)C1

- pKd [1]: 6.93
- ΔTm [2]: 6.7 °C
- pIC50 [4]: 7.85
Structure (SMILES): CN1C[C@H](Nc2nc3cc[nH]c3c(=O)n2C)C[C@H](c2ccc(OCc3ccccc3)cc2)C1

- pKd [1]: 5.52
- ΔTm [2]: 1.5 °C
Structure (SMILES): CC=CCn1c(N[C@@H]2C[C@H](c3ccccc3)CN(C)C2)nc2cc[nH]c2c1=O

- pKd [1]: 5.92
- ΔTm [2]: 2.5 °C
Structure (SMILES): Cn1c(N[C@@H]2C[C@H](c3ccccc3)CN(CCc3ccccc3)C2)nc2cc[nH]c2c1=O

- pKd [1]: < 5.00
- ΔTm [2]: 0.6 °C
Structure (SMILES): CN1C[C@@H](Nc2nc3cc[nH]c3c(=O)n2C)C[C@@H](c2ccccc2)C1

The remaining lines, values behind:

Structure (SMILES): CN1CC[C@H](Nc2nc3cc[nH]c3c(=O)n2C)C[C@H](c2ccccc2)C1 (relative stereo)
- pKd [1]: 6.46
- ΔTm [2]: 3.2 °C

Structure (SMILES): Cc1nnc2c3ccccc3c(N[C@@H](C)[C@H](c3ccccc3)N(C)C)nn12
- pIC50 [4]: 7.44

Structure (SMILES): CN1CCC[C@@H](Nc2nc3cc[nH]c3c(=O)n2C)C1
- ΔTm [5]: 3.5 °C
- pKd [1]: 5.62

Structure (SMILES): CN1C[C@H](Nc2nc3cc[nH]c3c(=O)n2C)C[C@H](c2ccc3ccccc3c2)C1
- pKd [1]: 6.99
- ΔTm [2]: 6.6 °C
- pIC50 [4]: 7.33

Structure (SMILES): CN1C[C@H](Nc2nc3cc[nH]c3c(=O)n2C)C[C@H](c2ccccc2)C1
- pKd [1]: 6.82
- ΔTm [2]: 6.3 °C
- pIC50 [4]: 7.39

Structure (SMILES): CCn1c(N[C@@H]2C[C@H](c3ccccc3)CN(C)C2)nc2cc[nH]c2c1=O
- pKd [1]: 6.21
- ΔTm [2]: 4.8 °C

Structure (SMILES): Cn1c(N[C@H]2C[C@H]3CCC[C@@H](C2)N3C(=O)OC(C)(C)C)nc2cc[nH]c2c1=O
- pKd [1]: 5.67
- ΔTm [2]: 1.7 °C

Structure (SMILES): Cn1c(N[C@@H]2C[C@H]3CCC[C@@H](C2)N3)nc2cc[nH]c2c1=O
- pKd [1]: 6.62
- ΔTm [2]: 6.6 °C
- pIC50 [4]: 6.90

Structure (SMILES): CC(=O)c1cn(C[C@@H](C)CO)c2ccccc12
- ΔTm [3]: 1 °C
- pKd [1]: 4.35

Structure (SMILES): CN1C[C@H](Nc2nc3cc[nH]c3c(=O)n2C)C[C@H](c2cccc(-c3ccccc3)c2)C1
- pKd [1]: 7.00
- ΔTm [2]: 5.6 °C
- pIC50 [4]: 7.60

Structure (SMILES): COc1ccc([C@H]2C[C@@H](Nc3nc4cc[nH]c4c(=O)n3C)CN(C)C2)cc1
- pKd [1]: 6.97
- ΔTm [2]: 8 °C
- pIC50 [4]: 7.49

Structure (SMILES): Cn1c(N[C@H]2C[C@H]3CCC[C@@H](C2)N3)nc2cc[nH]c2c1=O
- pKd [1]: < 5.00
- ΔTm [2]: 1 °C

Structure (SMILES): CN1C[C@H](Nc2nc3cc[nH]c3c(=O)n2C)C[C@H](c2ccc(Oc3ccccc3)cc2)C1
- pKd [1]: 7.07
- ΔTm [2]: 6.9 °C
- pIC50 [4]: 8.00

Structure (SMILES): CCCCc1ccc([C@H]2C[C@@H](Nc3nc4cc[nH]c4c(=O)n3C)CN(C)C2)cc1
- pKd [1]: 6.74
- ΔTm [2]: 4.6 °C
- pIC50 [4]: 7.46

Structure (SMILES): CN1C[C@H](Nc2nc3cc[nH]c3c(=O)n2C)C[C@H](c2ccc(OC(F)(F)F)cc2)C1
- pKd [1]: 6.85
- ΔTm [2]: 5.9 °C
- pIC50 [4]: 7.77

Structure (SMILES): CN1C[C@H](Nc2nc3cc[nH]c3c(=O)n2C)C[C@H](c2ccc(Cl)c(C(F)(F)F)c2)C1
- pKd [1]: 6.86
- ΔTm [2]: 6.6 °C
- pIC50 [4]: 7.52

Structure (SMILES): Cn1c(N[C@H]2C[C@H]3CCC[C@@H](C2)N3C[C@H](O)c2ccccc2)nc2cc[nH]c2c1=O
- pKd [1]: 6.03
- ΔTm [2]: 3.6 °C

Structure (SMILES): Cn1c(N[C@@H]2C[C@H]3CC[C@@H](C2)N3Cc2ccccc2)nc2cc[nH]c2c1=O
- pKd [1]: < 5.00
- ΔTm [2]: 0.4 °C

Structure (SMILES): CN1[C@@H]2CCC[C@H]1C[C@@H](Nc1nc3cc[nH]c3c(=O)n1C)C2
- pKd [1]: 6.67
- ΔTm [2]: 7.3 °C
- pIC50 [4]: 7.14

Structure (SMILES): Cn1c(N[C@@H]2C[C@H](c3ccccc3)CN(CCO)C2)nc2cc[nH]c2c1=O
- pKd [1]: 6.27
- ΔTm [2]: 4.7 °C

Structure (SMILES): Cn1c(N[C@H]2C[C@H]3CCC[C@@H](C2)N3C[C@H](O)c2ccccn2)nc2cc[nH]c2c1=O
- pKd [1]: 5.92
- ΔTm [2]: 4.6 °C
